Series [1] has as its target T1, Potassium voltage-gated channel subfamily KQT member 2 (Homo sapiens, UniProt O43526). Briefly: Activation of human Kv7.2 expressed in CHO cells assessed as increase in current amplitude at 10 uM measured at holding potential of 0 mV by whole cell patch clamp electrophysiology assay relative to control. The format is cell-based. The method, boiled down: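 Transiently transfected CHO cells expressing human Kv7.2, whole-cell patch clamp at 20–22°C in HEPES-buffered saline pH 7.4. Cells held at −80 mV and ramped −80 to +20 mV over 3 s, before and during 10 μM drug. Ramp current at 0 mV taken as drug/control ratio; mean ± SEM of ≥3 cells, ≥2 transfections.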
In general terms: In patch-clamp work, channel activity is measured electrically.

The target in series [2] is T2, Potassium voltage-gated channel subfamily KQT member 5 (Homo sapiens, UniProt Q9NR82). Briefly: Activation of human Kv7.5 expressed in CHO cells assessed as delta V at 10 uM by whole cell patch clamp electrophysiology assay. The format is cell-based.
Series [3] can be described thus: Photostability of compound in pH 7.4 buffer assessed as compound degradation at 100 ug/ml incubated for 4 hrs under natural solar light-irradiation by HPLC analysis relative to control. The method, boiled down: (§1)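 DMSO solutions diluted in pH 7.4 buffer, held in 1 cm quartz cells and exposed to natural daylight. Light-shielded controls kept at 37°C in foil. Aliquots drawn at set intervals and parent compound loss measured by UHPLC: C18 column, 0.1% TFA water/acetonitrile gradient, 45°C, detection at 254 nm.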

Series [4] is described as follows: Hydrophobicity of compound assessed as self aggregating property by measuring decrease in ratio between fluorescence intensity peaks at 372 nm to 383 nm at 0.7 to 100 uM by pyrene based fluorescence spectroscopic method. It is filed as physicochemical. The method, boiled down:
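DMSO stocks diluted in 0.9% NaCl to 0.7–100 μM, residual DMSO <0.1%. Pyrene used as probe, excited at 334 nm; emission recorded 200–700 nm, ten scans summed, at 25°C. Ratio of peak I (372 nm) to peak III (383 nm) intensity plotted against concentration.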

The target of series [5] is T1, Potassium voltage-gated channel subfamily KQT member 2. Briefly: Activation of human Kv7.2 expressed in CHO cells assessed as half-activation voltage at 0.03 uM in constant voltage pulse by whole cell patch clamp electrophysiology assay (reference value: -38.2 +/- 2 mV). The format is cell-based. The method, boiled down: (§2)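 Transiently transfected CHO cells (human Kv7.2 cDNA in pcDNA3.1, EGFP marker), recorded 24 h post-transfection by whole-cell patch clamp at 20–22°C; extracellular solution in mM 138 NaCl, 2 CaCl₂, 5.4 KCl, 1 MgCl₂, 10 glucose, 10 HEPES, pH 7.4. Constant voltage pulses before and after 0.03 μM compound; conductance/voltage curves fitted to double Boltzmann for V1/2 and maximal conductance.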

Series [6] addresses T2, Potassium voltage-gated channel subfamily KQT member 5. Briefly: Activation of human Kv7.5 expressed in CHO cells assessed as increase in channel current amplitude by whole cell patch clamp electrophysiology assay. It is filed as cell-based.
Series [7] is described as follows: Photostability of compound in pH 7.4 buffer assessed as compound degradation at 100 ug/ml incubated for 2 hrs under natural solar light-irradiation by HPLC analysis relative to control. The method, boiled down: as §1
Series [8] relates to Potassium voltage-gated channel subfamily KQT member 2 (Homo sapiens), O43526 [F168L]. Briefly: Activation of ICA-insensitive human Kv7.2 F168L mutant expressed in CHO cells assessed as increase in channel current amplitude at 10 uM measured at holding potential of -40 mV by whole cell patch clamp electrophysiology assay. The format is cell-based. The method, boiled down:
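CHO cells transiently co-transfected (Lipofectamine 2000, 4 μg total cDNA, EGFP marker) with human channel cDNA in pcDNA3.1, recorded 24 h later. Whole-cell patch clamp at 20–22°C, 3–5 MΩ pipettes, perfused extracellular solution pH 7.4. Held at −80 mV; 3-s ramps −80 to +20 mV ± 10 μM drug. Current at −40 mV with vs without drug expressed as ratio; ≥3 cells from ≥2 transfections, mean ± SEM.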

In series [9] the target is T1, Potassium voltage-gated channel subfamily KQT member 2. Briefly: Activation of human Kv7.2 expressed in CHO cells assessed as increase in maximal channel conductance at 0.03 uM in constant voltage pulses by whole cell patch clamp electrophysiology assay. It is filed as cell-based. The method, boiled down: as §2
Series [10] concerns the target T3, Voltage-gated potassium channel, KQT; KCNQ2(Kv7.2)/KCNQ3(Kv7.3) (Homo sapiens) (UniProt O43526+O43525). Briefly: Activation of human Kv7.2/Kv7.3 expressed in CHO cells assessed as delta V at 10 uM by whole cell patch clamp electrophysiology assay. It is filed as cell-based.
The test system of series [11] is NAT (phase 2 metabolism). Briefly: Drug metabolism in human liver S9 fractions assessed as assessed as NAT-mediated phase 2 metabolism at 1 mM preincubated for 5 mins followed by NADPH addition and measured after 60 mins by RP-UHPLC-DAD analysis relative to control. The format is ADME, subcellular. Particulars: read-out: Drug metabolism. The method, boiled down:
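Compound (2 μL of 1 mM stock) in 100 mM phosphate buffer pH 7.4 with pooled human liver S9, preincubated 5 min, then NADPH added, 37°C for 60 min. For UGT: 5 mM UDPGA, alamethicin, 1 mM MgCl added; for NAT: 2 mM DTT, sulfamethazine, 4.5 mM acetyl DL-carnitine, 0.1 U/mL carnitine acetyltransferase. Stopped with ice-cold methanol; RP-UHPLC-DAD; % turnover = 100 − (60 min/0 min concentration × 100).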

In series [12] the target is T3, Voltage-gated potassium channel, KQT; KCNQ2(Kv7.2)/KCNQ3(Kv7.3) (Homo sapiens). Briefly: Activation of human Kv7.2/Kv7.3 expressed in CHO cells assessed as increase in channel current amplitude by whole cell patch clamp electrophysiology assay. It is filed as cell-based. The method, boiled down:
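Human Kv7.2 plus Kv7.3 cDNAs co-transfected into CHO cells; whole-cell patch clamp at 20–22°C, extracellular solution pH 7.4. Drug applied at 0.01–10 μM to test concentration-dependent current increase.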

Series [13] can be described thus: Lipophilicity, log P of the compound. It is filed as physicochemical. Conditions: octanol/water.

pEC50: −log10 of the molar value. Calls of active or inactive are those of the source. No cut-off for these calls is given here.

Sequence of Potassium voltage-gated channel subfamily KQT member 2 (Homo sapiens), O43526 [F168L] (O43526 whole entry F168L, the tested form may be a part): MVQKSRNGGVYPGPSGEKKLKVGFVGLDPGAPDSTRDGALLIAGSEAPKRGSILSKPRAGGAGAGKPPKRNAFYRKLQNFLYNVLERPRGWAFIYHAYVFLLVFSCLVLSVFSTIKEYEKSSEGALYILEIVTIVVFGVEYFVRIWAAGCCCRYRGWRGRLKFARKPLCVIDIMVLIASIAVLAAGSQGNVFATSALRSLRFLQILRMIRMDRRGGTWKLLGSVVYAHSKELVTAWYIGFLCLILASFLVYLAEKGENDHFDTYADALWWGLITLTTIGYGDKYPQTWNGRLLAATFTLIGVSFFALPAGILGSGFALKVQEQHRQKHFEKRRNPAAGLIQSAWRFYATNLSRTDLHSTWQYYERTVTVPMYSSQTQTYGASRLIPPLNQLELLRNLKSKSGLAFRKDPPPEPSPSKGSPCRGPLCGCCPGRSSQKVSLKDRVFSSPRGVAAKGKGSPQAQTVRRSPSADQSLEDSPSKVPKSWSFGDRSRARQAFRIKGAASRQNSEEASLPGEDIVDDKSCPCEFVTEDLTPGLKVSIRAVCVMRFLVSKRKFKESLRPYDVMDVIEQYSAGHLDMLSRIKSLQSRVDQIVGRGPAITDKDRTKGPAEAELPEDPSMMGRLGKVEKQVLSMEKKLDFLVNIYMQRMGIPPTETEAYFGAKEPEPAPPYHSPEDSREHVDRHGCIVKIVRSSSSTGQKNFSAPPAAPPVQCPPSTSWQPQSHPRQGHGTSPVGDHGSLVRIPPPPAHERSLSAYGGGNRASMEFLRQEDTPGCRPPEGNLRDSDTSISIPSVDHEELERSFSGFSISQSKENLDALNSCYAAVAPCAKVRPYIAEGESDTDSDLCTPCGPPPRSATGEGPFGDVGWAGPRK
T2 sequence (Q9NR82 whole entry): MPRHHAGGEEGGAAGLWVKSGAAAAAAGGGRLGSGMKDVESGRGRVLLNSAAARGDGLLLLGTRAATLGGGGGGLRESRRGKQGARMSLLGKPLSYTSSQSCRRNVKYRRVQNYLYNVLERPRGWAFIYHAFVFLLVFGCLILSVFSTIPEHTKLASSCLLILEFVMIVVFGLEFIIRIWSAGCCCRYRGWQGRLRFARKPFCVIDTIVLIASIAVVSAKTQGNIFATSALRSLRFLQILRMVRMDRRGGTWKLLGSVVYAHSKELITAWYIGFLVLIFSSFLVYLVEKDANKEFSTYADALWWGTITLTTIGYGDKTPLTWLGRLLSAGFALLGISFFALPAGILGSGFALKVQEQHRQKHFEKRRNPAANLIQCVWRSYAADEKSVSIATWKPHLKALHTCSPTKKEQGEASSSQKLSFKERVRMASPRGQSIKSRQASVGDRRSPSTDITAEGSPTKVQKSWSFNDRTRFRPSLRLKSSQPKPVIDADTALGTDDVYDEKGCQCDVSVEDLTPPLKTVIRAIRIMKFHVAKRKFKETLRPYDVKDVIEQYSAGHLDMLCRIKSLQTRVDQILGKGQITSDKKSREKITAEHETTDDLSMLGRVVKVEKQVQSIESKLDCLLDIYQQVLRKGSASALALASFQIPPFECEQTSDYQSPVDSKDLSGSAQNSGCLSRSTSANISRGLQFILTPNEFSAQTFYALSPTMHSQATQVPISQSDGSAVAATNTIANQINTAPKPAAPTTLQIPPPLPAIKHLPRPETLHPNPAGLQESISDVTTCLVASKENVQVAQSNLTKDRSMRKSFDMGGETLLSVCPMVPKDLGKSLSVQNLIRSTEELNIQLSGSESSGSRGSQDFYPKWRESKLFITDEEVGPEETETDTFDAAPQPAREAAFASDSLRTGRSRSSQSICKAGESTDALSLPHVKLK
T1 sequence (O43526 whole entry): as the sequence (O43526 whole entry F168L, the tested form may be a part) above, with L168F counted along it

Consider `CCOC(=O)Nc1ccc(NCc2ccc(F)cc2)cc1N` [EZOGABINE], for which the Ratio in [1] was found to be 2. The Activity in series [2] is -21.95 mV; in series [4], “Not Active”; in [10], -26.8 mV. Moreover, the values for the Drug degradation in series [3] and in series [7] were 25.2% and 9.65%, respectively. Besides, in series [5], the V1/2 was -24.4 mV. For the same molecule, the pEC50 (commonly −log10 of the EC50, conventionally taken in molar units) in [6] is 6.10. For the same molecule, the outcome in series [8] was Active. In addition, in [9], the result was inactive. In series [11], the metabolised at 1 h, 1000 µM was found to be 3.41%.
Take `CC(C)(C)CC(=O)Nc1ccc2c(ccn2Cc2ccc(C(F)(F)F)cc2)c1`: the result in [1] and in [8] was Active. Further, the Activity entry was “Dose-dependent effect” in [12], -19.7 mV in series [2], “Active” in [4] and -20 mV in series [10]. Moreover, the values for the Drug degradation in series [3] and in series [7] were 6.62% and 0.96%, respectively. Also, the logP (commonly the decadic logarithm of the partition coefficient of the neutral form, usually between octanol and water) in [13] was 5.58. For the same molecule, the pEC50 in [6] was 6.46. In series [11], the metabolised at 1 h, 1000 µM was determined as 12.7%.
Take `CCCCCCC(=O)Nc1ccc2c(ccn2Cc2ccc(C(F)(F)F)cc2)c1`: the outcome in [1], in series [8] and in series [9] was Active. For the same molecule, the Activity entry in series [12] is “Dose-dependent effect”; in [2], -25.6 mV; in series [4], “Active”; in [10] it was -25.4 mV. For the same molecule, the Drug degradation in series [3] came to 5.82%; in series [7], 1.36%. The V1/2 in series [5] is -38.2 mV. The molecule further came in with a logP in [13] of 6.83. For the same molecule, the pEC50 in series [6] is 5.97.

Values taken from ChEMBL document CHEMBL4402547, “Synthesis and Pharmacological Characterization of Conformationally Restricted Retigabine Analogues as Novel Neuronal Kv7 Channel Activators” (J Med Chem, 2020).
